Measured values: publication PMC10413464 (ACS Omega, 2023)

Legend:
[1] = test system: Ecoil-tagged FcγRIIIa (V158); test: SPR capture of Ecoil-tagged FcγRIIIa on Kcoil surfaces; assay type: binding; settings: for FcγRIIIa capture rate: Ecoil-tagged FcγRIIIa 0.25 μg/mL, 10 μL/min, from 25 s test injection
Procedure, shortened: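 FcγRIIIa V158 was Ecoil-tagged, expressed transiently in CHO-3E7 and purified by metal affinity. Biacore T100 SPR used CM5 chips in HBS-EP at 25 °C. Kcoil surfaces were amine-coupled Cys-free, thiol-coupled Cys- or amine-coupled dimeric Cys-Kcoil. A short 25 s injection gave the capture rate, assumed constant, to set the injection time for a 20 RU capture. The test was repeated before each batch.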

Ecoil-EGF = test: SPR capture of Ecoil-EGF on Kcoil surfaces; assay type: binding; settings: 10 μL/min
Procedure, shortened: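 Biacore T100 SPR on CM5 dextran chips, HBS-EP running buffer, 25 °C, 10 Hz collection. A test injection gave the Ecoil-EGF capture rate (RU/s), used to capture about 10 RU. Ecoil-EGF was at 0.05 µg/mL on thiol-coupled Kcoil and 0.1 µg/mL on amine-coupled monomeric or dimeric Kcoil. Surfaces were regenerated with two 15 s pulses of 6 M guanidium-HCl.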

Ecoil peptide = test: SPR Ecoil peptide interaction with grafted Kcoil peptide; assay type: binding; settings: comparison of the three grafting strategies
[2] = Ecoil-EGF/hEGF capture on glass slides by ELISA; assay type: binding; settings: 5 nM hEGF stock, mean ± SD, n = 3
EGFR phosphorylation = settings: read-out: EC50 for EGFR phosphorylation in solution; cited from earlier work
[3] = target: cysteine-free azidohomoalanine-terminated Kcoil, AhaGG-(KVSALKE)5; test: SPR
[4] = target: dimeric Kcoil–Kcoil peptide (oxidized Cys-Kcoil, linked by a disulfide bond); test: SPR

AhaGG-(KVSALKE)5 [Cys-free Kcoil]
FcγRIIIa capture rate [1]: 0.06 RU/s
Ecoil-tagged FcγRIIIa capture (in words) ([1]; SPR, 20 RU target): furthest from the 20 RU target
Ecoil-EGF capture rate (Ecoil-EGF; Ecoil-EGF 0.1 μg/mL): 0.32 RU/s

CGG-(KVSALKE)5 [Cys-Kcoil]
FcγRIIIa capture rate [1]: 0.57 RU/s
bioavailability (in words) (Ecoil peptide): highest percentage of bioavailability
Ecoil-EGF capture rate (Ecoil-EGF; Ecoil-EGF 0.05 μg/mL): 1.32 RU/s

hEGF: Recombinant human EGF (hEGF, #236-EG)
density on amine surface after 2 h (non-specific adsorption) ([2]; amine surface): 0.50 ± 0.01 pmol/cm^2
density on thiol surface after 2 h (non-specific adsorption) ([2]; thiol surface): 0.50 ± 0.01 pmol/cm^2
EC50 (EGFR phosphorylation): 4 nM

B1: Ecoil peptide [(EVSALEK)5] (peptide)
peptide: Ac-EVSALEKEVSALEKEVSALEKEVSALEKEVSALEK-NH2
koff [3]: 0.000308 s⁻¹
koff [4]: 0.000468 s⁻¹
